Structures are written as SMILES. A value given as a limit tells only on which side of the number the result lay.

The target in test [1] is T1, Tyrosine-protein phosphatase non-receptor type 1 (Homo sapiens, UniProt P18031).
T1 sequence (P18031 whole entry): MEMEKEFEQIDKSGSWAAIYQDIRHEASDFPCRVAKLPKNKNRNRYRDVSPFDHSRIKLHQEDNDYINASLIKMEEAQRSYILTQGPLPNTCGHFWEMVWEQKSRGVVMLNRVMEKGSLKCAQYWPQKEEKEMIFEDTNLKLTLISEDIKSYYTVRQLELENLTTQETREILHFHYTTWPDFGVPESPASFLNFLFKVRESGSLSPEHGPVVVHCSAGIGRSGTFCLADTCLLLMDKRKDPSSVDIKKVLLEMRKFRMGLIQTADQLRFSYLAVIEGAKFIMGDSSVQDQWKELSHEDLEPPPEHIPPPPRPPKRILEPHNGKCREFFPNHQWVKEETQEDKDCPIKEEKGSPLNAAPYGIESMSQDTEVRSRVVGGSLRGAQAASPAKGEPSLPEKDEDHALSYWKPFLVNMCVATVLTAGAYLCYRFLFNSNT
Put plainly: Inhibition of human PTPN1 expressed in Escherichia coli Rosetta 2 (DE3) using pNPP as substrate after 45 mins by spectrophotometric method.

In test [2] the target is T2, Phosphotyrosine protein phosphatase (Mycobacterium tuberculosis, UniProt A0A045ISB3).
T2 sequence (A0A045ISB3 whole entry): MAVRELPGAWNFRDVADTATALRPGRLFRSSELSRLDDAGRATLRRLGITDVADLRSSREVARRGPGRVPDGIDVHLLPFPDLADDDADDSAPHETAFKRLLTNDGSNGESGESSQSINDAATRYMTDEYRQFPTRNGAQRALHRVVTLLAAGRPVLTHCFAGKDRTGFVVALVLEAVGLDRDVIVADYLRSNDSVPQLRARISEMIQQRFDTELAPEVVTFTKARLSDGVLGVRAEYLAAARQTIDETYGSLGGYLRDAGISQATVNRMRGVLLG
Put plainly: Inhibition of Mycobacterium tuberculosis His-tagged PtpB expressed in Escherichia coli Rosetta 2 (DE3) using pNPP as substrate after 30 mins by spectrophotometric method.

The target of test [3] is T3, Tyrosine-protein phosphatase non-receptor type 2 (Homo sapiens, UniProt P17706).
T3 sequence (P17706 whole entry): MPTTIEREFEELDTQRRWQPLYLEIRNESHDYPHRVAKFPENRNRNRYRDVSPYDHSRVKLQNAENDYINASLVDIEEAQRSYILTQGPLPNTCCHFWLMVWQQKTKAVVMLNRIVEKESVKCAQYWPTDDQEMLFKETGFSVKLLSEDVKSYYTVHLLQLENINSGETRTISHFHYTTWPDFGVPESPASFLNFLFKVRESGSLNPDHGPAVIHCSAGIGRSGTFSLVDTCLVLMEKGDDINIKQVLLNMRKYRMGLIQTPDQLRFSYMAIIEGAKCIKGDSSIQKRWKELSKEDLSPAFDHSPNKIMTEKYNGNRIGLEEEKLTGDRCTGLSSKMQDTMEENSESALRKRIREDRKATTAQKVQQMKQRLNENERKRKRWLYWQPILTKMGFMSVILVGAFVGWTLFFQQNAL
Put plainly: Inhibition of human PTPN2 expressed in Escherichia coli Rosetta 2 (DE3) using pNPP as substrate after 45 mins by spectrophotometric method.

Test [4] addresses T4, Tyrosine-protein phosphatase non-receptor type 5 (Homo sapiens, UniProt P54829).
T4 sequence (P54829 whole entry): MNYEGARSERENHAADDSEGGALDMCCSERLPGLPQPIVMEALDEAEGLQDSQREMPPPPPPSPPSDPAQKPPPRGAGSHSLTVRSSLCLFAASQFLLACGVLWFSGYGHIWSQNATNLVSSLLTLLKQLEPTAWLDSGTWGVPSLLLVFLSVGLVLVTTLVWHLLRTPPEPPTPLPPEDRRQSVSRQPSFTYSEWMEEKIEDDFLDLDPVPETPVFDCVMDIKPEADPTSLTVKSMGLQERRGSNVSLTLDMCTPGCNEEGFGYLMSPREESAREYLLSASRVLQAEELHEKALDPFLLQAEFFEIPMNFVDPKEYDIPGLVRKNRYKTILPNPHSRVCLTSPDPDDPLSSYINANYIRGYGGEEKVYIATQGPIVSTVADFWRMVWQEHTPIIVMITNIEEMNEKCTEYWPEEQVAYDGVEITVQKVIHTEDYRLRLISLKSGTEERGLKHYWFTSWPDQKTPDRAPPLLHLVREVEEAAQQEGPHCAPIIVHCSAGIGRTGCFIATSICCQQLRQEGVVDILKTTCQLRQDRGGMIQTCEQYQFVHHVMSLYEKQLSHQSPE
As to the kind of experiment: Inhibition of human PTPN5 expressed in Escherichia coli Rosetta 2 (DE3) using pNPP as substrate after 45 mins by spectrophotometric method.

Test [5] deals with Mycobacterium tuberculosis. As to the kind of experiment: Antitubercular activity against Mycobacterium tuberculosis H37Rv after 5 days at 200 uM relative to control. The class given is functional. Conditions: 120 h. In short, it runs like this: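 M. tuberculosis grown in liquid culture with compound at a fixed 200 μM for 5 days. Growth inhibition expressed as percent of control.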

In the case of `O=S(=O)(Nc1ccc(-c2nc3cc(NS(=O)(=O)c4cccc5ccccc45)ccc3o2)cc1)c1cccc2ccccc12`, the IC50 (commonly the concentration needed to halve the response being measured) amounted to 3.2 µM in test [1], 2.1 µM in test [2], 25 µM in test [3] and 4.9 µM in test [4]. Besides, in test [5], the inhibition (in general, the change of the read-out against control, counted positive when it falls) at 200 µM is 0%.

Take `COC(=O)c1cccc(S(=O)(=O)Nc2ccc(-c3nc4cc(NS(=O)(=O)c5cccc(C(=O)OC)c5)ccc4o3)cc2)c1`: the IC50 in test [1] was determined as 17 µM; in test [2] it was 5.8 µM; in test [3] it was 13 µM; in test [4] it was 16 µM. This compound also registered an inhibition at 200 µM in test [5] of 0%.

For the compound `O=S(=O)(Nc1ccc(-c2nc3cc(NS(=O)(=O)c4ccc(Cl)s4)ccc3o2)cc1)c1ccc(Cl)c(Cl)c1`, the IC50 in test [1] is 6.9 µM; in test [2], 2.3 µM; in test [3] it was 12 µM; in test [4], 9.8 µM. The compound also showed an inhibition at 200 µM in test [5] of 0%.

For `O=c1ccc2cc(S(=O)(=O)Nc3ccc4oc(-c5ccc(NS(=O)(=O)c6ccc(Cl)s6)cc5)nc4c3)ccc2o1`, the IC50 turned out to be 13 µM in test [1], 4.1 µM in test [2], 9.3 µM in test [3] and 11 µM in test [4]. Also, in test [5], the inhibition at 200 µM was 18%.

For `COC(=O)c1ccccc1S(=O)(=O)Nc1ccc(-c2nc3cc(NS(=O)(=O)c4ccccc4C(=O)OC)ccc3o2)cc1`, the IC50 in test [1] turned out to be 10 µM; in test [2], 11 µM; in test [3] it was 14 µM; in test [4] it was 21 µM. Also, in test [5], the inhibition at 200 µM was 0%.

On to `CCc1ccc(S(=O)(=O)Nc2ccc3oc(-c4ccc(NS(=O)(=O)c5ccc(Cl)s5)cc4)nc3c2)cc1`, for which the IC50 turned out to be 11 µM in test [1], 7.1 µM in test [2], 15 µM in test [3] and 15 µM in test [4]. The same compound gave an inhibition at 200 µM in test [5] of 0%.

In the case of `O=S(=O)(Nc1ccc(-c2nc3cc(NS(=O)(=O)c4ccc(Cl)cc4)ccc3o2)cc1)c1ccc(Cl)cc1`, the IC50 in test [1] turned out to be 8.1 µM; in test [2], 4.3 µM; in test [3] it was 19 µM; in test [4] it was 12 µM. Also, the inhibition at 200 µM in test [5] was 0%.

With `O=S(=O)(Nc1ccc2oc(-c3ccc(NS(=O)(=O)c4ccc(Cl)s4)cc3)nc2c1)c1ccc(F)c(C(F)(F)F)c1`, the IC50 in test [1] was determined as 11 µM; in test [2], 5.7 µM; in test [3], 20 µM; in test [4] it was 14 µM. In test [5], this compound came in with an inhibition at 200 µM of 0%.

On to `COC(=O)c1ccc(S(=O)(=O)Nc2ccc(-c3nc4cc(NS(=O)(=O)c5ccc(C(=O)OC)cc5)ccc4o3)cc2)cc1`, for which the IC50 came to 11 µM in test [1], 11 µM in test [2], 17 µM in test [3] and 22 µM in test [4]. At 200 µM the inhibition in test [5] was 0%.

On to `O=S(=O)(Nc1ccc2oc(-c3ccc(NS(=O)(=O)c4ccc(Cl)s4)cc3)nc2c1)c1ccc(Cl)c(Cl)c1`, for which the IC50 is 7.6 µM in test [1], 3.3 µM in test [2], 13 µM in test [3] and 11 µM in test [4]. Moreover, the inhibition at 200 µM in test [5] is 0%.

Consider `O=S(=O)(Nc1ccc(-c2nc3cc(NS(=O)(=O)c4ccc(Cl)s4)ccc3o2)cc1)c1ccc(F)c(C(F)(F)F)c1`, for which the IC50 in test [1] worked out at 8.6 µM; in test [2], 6.8 µM; in test [3], 8.5 µM; in test [4], 14 µM. This compound gave an inhibition at 200 µM in test [5] of 0%.

As for `O=S(=O)(Nc1ccc(-c2nc3cc(NS(=O)(=O)c4ccc(Cl)s4)ccc3o2)cc1)c1ccccc1`, the half-maximal inhibitory concentration (IC50) stood at 19 µM in test [1], 6.7 µM in test [2], 29 µM in test [3] and 17 µM in test [4]. Also, the inhibition at 200 µM in test [5] stood at 41%.

Take `O=S(=O)(Nc1ccc(-c2nc3cc(NS(=O)(=O)c4ccc(C(F)(F)F)cc4)ccc3o2)cc1)c1ccc(C(F)(F)F)cc1`: the IC50 is 6.4 µM in test [1], 2.8 µM in test [2], 13 µM in test [3] and 7.9 µM in test [4]. The same compound gave an inhibition at 200 µM in test [5] of 0%.

Turning to `O=S(=O)(Nc1ccc(-c2nc3cc(NS(=O)(=O)c4cccc(C(F)(F)F)c4)ccc3o2)cc1)c1cccc(C(F)(F)F)c1`, the IC50 stood at 12 µM in test [1], 2.9 µM in test [2], 12 µM in test [3] and 16 µM in test [4]. The inhibition at 200 µM in test [5] worked out at 0%.

Regarding `C=Cc1ccc(S(=O)(=O)Nc2ccc(-c3nc4cc(NS(=O)(=O)c5ccc(Cl)s5)ccc4o3)cc2)cc1`, the IC50 came out at 10 µM in test [1], 5 µM in test [2], 14 µM in test [3] and 13 µM in test [4]. For the same compound, at 200 µM the inhibition in test [5] was 14%.

As for `CCCS(=O)(=O)Nc1ccc(-c2nc3cc(NS(=O)(=O)CCC)ccc3o2)cc1`, the IC50 in test [1] was over 100 µM; in test [2] it was over 100 µM; in test [3], over 100 µM; in test [4], 83 µM. Moreover, the inhibition at 200 µM in test [5] is 13%.

Turning to `O=S(=O)(Nc1ccc(-c2nc3cc(NS(=O)(=O)c4ccc5ccccc5c4)ccc3o2)cc1)c1ccc2ccccc2c1`, the IC50 in test [1] came to 4.3 µM; in test [2], 4.4 µM; in test [3] it was 24 µM; in test [4] it was 6.2 µM. In addition, the inhibition at 200 µM in test [5] was determined as 0%.

Regarding `O=S(=O)(Nc1ccc(-c2nc3cc(NS(=O)(=O)C(F)(F)F)ccc3o2)cc1)C(F)(F)F`, the IC50 in test [1] is over 100 µM; in test [2], 42 µM; in test [3], over 100 µM; in test [4], over 100 µM. The compound also returned an inhibition at 200 µM in test [5] of 28%.

Consider `O=S(=O)(Cc1ccccc1)Nc1ccc(-c2nc3cc(NS(=O)(=O)Cc4ccccc4)ccc3o2)cc1`, for which the IC50 came out at 23 µM in test [1], 27 µM in test [2], 31 µM in test [3] and 25 µM in test [4]. This compound returned an inhibition at 200 µM in test [5] of 0%.

For `O=S(=O)(Nc1ccc(-c2nc3cc(NS(=O)(=O)c4cccc5ccccc45)ccc3o2)cc1)c1ccc(Cl)s1`, the half-inhibitory concentration (IC50) in test [1] amounted to 6.5 µM; in test [2], 2.2 µM; in test [3], 7.3 µM; in test [4], 5.1 µM. The compound also returned an inhibition at 200 µM in test [5] of 12%.

With `O=S(=O)(Nc1ccc(-c2nc3cc(NS(=O)(=O)c4ccc(Br)cc4)ccc3o2)cc1)c1ccc(Br)cc1`, the IC50 in test [1] turned out to be 11 µM; in test [2], 3.6 µM; in test [3], 18 µM; in test [4], 11 µM. The compound further had an inhibition at 200 µM in test [5] of 0%.

`CCc1ccc(S(=O)(=O)Nc2ccc(-c3nc4cc(NS(=O)(=O)c5ccc(Cl)s5)ccc4o3)cc2)cc1`: the IC50 was 14 µM in test [1], 6.5 µM in test [2], 12 µM in test [3] and 12 µM in test [4]. Testing at 200 µM in test [5] gave an inhibition of 11%.

On to `O=S(=O)(Nc1ccc(-c2nc3cc(NS(=O)(=O)c4ccc5ncsc5c4)ccc3o2)cc1)c1ccc2ncsc2c1`, for which the IC50 in test [1] stood at 7 µM; in test [2], 20 µM; in test [3], 12 µM; in test [4], 20 µM. In test [5], this compound returned an inhibition at 200 µM of 0%.

The values are drawn from ChEMBL document CHEMBL4387722.
